Reference: ChEMBL document CHEMBL1124161, “4-Hydroxy-3-quinolinecarboxamides with antiarthritic and analgesic activities” (J Med Chem, 1988)
Active and inactive are the calls of the source. No cut-off for these calls is given here.

How the values were obtained:
Rattus norvegicus [1] = test: Ulcerogenic effect after oral administration (intestinal ulcer); format: functional
Method in brief: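 Nonfasted male rats (150–180 g) killed 24 h after oral dosing, and intestinal ulcers scored. Ulceration index = (mean degree × rats with ulcers / rats) × 100. ED100 (index 100) determined graphically.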

Rattus norvegicus [2] = test: Anti-arthritis activity against adjuvant-induced arthritis in rats after peroral administration; format: functional
Method in brief: (§1)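 Groups of five male Lewis rats, 40–50 days old, given intraplantar injection in right hind paw of 0.6 mg Mycobacterium butyricum in 0.1 mL Bayol 55. Drug given in food from adjuvant day to day 17. Injected and noninjected hind paw volumes measured day 17 against normal controls. ED50 by least-squares curve fitting or Litchfield–Wilcoxon probit.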

[3] = target: T1, Polyunsaturated fatty acid 5-lipoxygenase (Rattus norvegicus, UniProt P12527); test: Inhibition of 5-lipoxygenase from rat peritoneal neutrophils in vitro
T1 sequence (P12527 whole entry): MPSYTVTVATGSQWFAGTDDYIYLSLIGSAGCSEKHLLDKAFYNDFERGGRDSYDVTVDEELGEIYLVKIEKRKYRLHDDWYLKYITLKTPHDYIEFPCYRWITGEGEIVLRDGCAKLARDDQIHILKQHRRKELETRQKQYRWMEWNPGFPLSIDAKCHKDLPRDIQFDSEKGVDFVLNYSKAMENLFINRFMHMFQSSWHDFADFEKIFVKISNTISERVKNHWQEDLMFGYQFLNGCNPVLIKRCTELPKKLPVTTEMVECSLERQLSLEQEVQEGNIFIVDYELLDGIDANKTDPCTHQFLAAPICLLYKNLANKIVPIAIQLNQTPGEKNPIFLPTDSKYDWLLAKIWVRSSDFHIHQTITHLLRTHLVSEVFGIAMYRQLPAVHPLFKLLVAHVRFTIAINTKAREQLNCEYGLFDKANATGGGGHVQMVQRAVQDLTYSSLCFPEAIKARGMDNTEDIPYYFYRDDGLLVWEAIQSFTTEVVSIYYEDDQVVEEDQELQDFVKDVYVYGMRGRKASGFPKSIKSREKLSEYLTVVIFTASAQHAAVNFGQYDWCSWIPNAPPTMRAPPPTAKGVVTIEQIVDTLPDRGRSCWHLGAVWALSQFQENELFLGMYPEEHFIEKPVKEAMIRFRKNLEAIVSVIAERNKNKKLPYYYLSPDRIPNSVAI

Rattus norvegicus [4] = test: Antiinflammatory activity against carrageenan-induced foot edema in rat after peroral administration; format: functional; details: po
Method in brief: (§2)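 Groups of eight male Sprague-Dawley rats (150–180 g) dosed orally at the time of subplantar injection of 0.5 mg carrageenin. Paw volume difference measured before and 5 h after injection. Expressed as ED40, estimated graphically or by Litchfield–Wilcoxon probit analysis.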

Mus musculus [5] = test: Analgesic activity against acetic acid induced writhing test in mouse after peroral administration; format: functional
Rattus norvegicus [6] = test: Ulcerogenic effect after oral administration (gastric ulcer); format: functional
Method in brief: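 Groups of eight female rats (120–150 g), fasted 24 h, dosed orally; killed 7 h later and stomachs scored. Ulceration index = (mean ulcer degree × rats with ulcers / number of rats) × 100, ulcers being scores above 0.5. ED100 (index 100, max 300) read graphically.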

Mus musculus [7] = test: Analgesic activity against acetic acid induced writhing test in mouse administered po at 50 mg/kg; IA=Inactive; format: functional, organism-based; set-up: dose 50 mg/kg
Method in brief: (§3)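 Female mice (20–22 g), groups of 10, fasted 7 h; drug given orally 30 min before intraperitoneal injection of 0.2 mL 1% aqueous acetic acid. Stretching/writhing movements counted from minute 5 to 20 after irritant.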

Mus musculus [8] = test: Analgesic activity against acetic acid induced writhing test in mouse administered po at 100 mg/kg; IA=Inactive; format: functional, organism-based; set-up: dose 100 mg/kg; method in brief: as §3
Rattus norvegicus [9] = test: Antiinflammatory activity against carrageenan-induced foot edema after peroral administration in rat; format: functional; details: po; method in brief: as §2
Rattus norvegicus [10] = test: Antiarthritis activity against adjuvant-induced arthritis in rats administered po at 10 mg/kg; IA=Inactive; format: functional, organism-based; set-up: dose 10 mg/kg
Mus musculus [11] = test: Analgesic activity against acetic acid induced writhing test in mouse after peroral administration at 100 mg/kg; IA=Inactive; format: functional, organism-based; set-up: dose 100 mg/kg; method in brief: as §3
Rattus norvegicus [12] = test: Antiinflammatory activity against carrageenan-induced foot edema in rat after oral administration of 25 mg/kg; IA=Inactive; format: functional, organism-based; set-up: dose 25 mg/kg
Mus musculus [13] = test: Analgesic activity against acetic acid induced writhing test in mouse administered peroral dose of 25 mg/kg; IA=Inactive; format: functional, organism-based; set-up: dose 25 mg/kg; method in brief: as §3
Rattus norvegicus [14] = test: Antiinflammatory activity against carrageenan-induced foot edema in rat after peroral administration of 300 mg/kg; IA=Inactive; format: functional, organism-based; set-up: dose 300 mg/kg
Rattus norvegicus [15] = test: Antiinflammatory activity against carrageenan-induced foot edema in rat after peroral administration of 25 mg/kg; IA means Inactive; format: functional, organism-based; set-up: dose 25 mg/kg
Mus musculus [16] = test: Analgesic activity against acetic acid induced writhing test in mouse after peroral administration, treatment 6 hr before testing; format: functional; details: po
Method in brief: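 Groups of 10 female mice (20–22 g), fasted 7 h, dosed orally 6 h before ip injection of 0.2 mL 1% aqueous acetic acid. Stretching and writhing movements counted from minute 5 to 20 after irritant. ED50 evaluated graphically or by computerized least-squares curve fitting.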

Cyclooxygenase = target: T2, Cyclooxygenase (Bos taurus, UniProt O62664+O62698); test: Inhibition of bovine Prostaglandin G/H synthase in seminal vesicle microsomes in vitro
T2 sequence (O62664 whole entry): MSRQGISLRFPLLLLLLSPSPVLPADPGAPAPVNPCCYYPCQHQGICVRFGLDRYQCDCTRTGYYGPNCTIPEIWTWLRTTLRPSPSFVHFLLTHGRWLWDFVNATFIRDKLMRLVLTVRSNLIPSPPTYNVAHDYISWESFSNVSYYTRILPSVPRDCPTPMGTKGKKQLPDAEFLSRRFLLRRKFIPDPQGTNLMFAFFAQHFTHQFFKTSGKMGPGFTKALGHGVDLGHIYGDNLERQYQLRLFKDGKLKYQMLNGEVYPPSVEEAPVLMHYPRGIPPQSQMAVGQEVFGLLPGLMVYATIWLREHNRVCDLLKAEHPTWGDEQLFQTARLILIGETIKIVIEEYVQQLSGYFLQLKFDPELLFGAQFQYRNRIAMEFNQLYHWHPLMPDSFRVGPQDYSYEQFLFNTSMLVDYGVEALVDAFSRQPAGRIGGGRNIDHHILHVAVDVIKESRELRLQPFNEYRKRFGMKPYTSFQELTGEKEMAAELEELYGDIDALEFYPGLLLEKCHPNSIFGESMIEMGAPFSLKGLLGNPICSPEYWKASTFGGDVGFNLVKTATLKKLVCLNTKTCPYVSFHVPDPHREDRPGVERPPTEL
T2 sequence (O62698 whole entry): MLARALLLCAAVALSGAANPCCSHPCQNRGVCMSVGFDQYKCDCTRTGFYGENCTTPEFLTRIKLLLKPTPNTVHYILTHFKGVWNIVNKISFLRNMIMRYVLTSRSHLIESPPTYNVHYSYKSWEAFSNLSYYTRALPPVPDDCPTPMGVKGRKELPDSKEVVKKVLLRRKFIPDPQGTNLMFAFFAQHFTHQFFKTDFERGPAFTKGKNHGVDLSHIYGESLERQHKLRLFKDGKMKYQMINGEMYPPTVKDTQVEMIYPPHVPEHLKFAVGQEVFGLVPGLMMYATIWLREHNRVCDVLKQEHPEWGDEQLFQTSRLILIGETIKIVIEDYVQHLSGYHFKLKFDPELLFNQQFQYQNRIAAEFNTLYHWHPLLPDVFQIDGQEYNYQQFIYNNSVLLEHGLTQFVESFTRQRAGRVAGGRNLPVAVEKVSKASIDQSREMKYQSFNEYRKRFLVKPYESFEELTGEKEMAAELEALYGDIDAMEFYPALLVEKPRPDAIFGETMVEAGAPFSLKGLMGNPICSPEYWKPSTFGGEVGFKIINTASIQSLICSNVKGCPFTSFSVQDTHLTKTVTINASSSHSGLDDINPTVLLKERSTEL

Rattus norvegicus [17] = species: Rattus norvegicus; test: Antiarthritis activity against adjuvant-induced arthritis in rats; format: functional; method in brief: as §1
Mus musculus [18] = test: Analgesic activity against acetic acid induced writhing test in mouse after peroral administration at 100 mg/kg; IA=Inactive
Rattus norvegicus [19] = test: Antiarthritis activity against adjuvant-induced arthritis in rats at 25 mg/kg; IA=Inactive; format: functional, organism-based; set-up: dose 25 mg/kg
Mus musculus [20] = test: Analgesic activity against acetic acid induced writhing test in mouse after peroral administration of 100 mg/kg; IA=Inactive; format: functional, organism-based; set-up: dose 100 mg/kg; method in brief: as §3
Rattus norvegicus [21] = test: Antiinflammatory activity against carrageenan-induced foot edema in rat after peroral administration of 100 mg/kg; IA=Inactive; format: functional, organism-based; set-up: dose 100 mg/kg
Rattus norvegicus [22] = test: Antiinflammatory activity against carrageenan-induced foot edema in rat after oral administration of 20 mg/kg; IA=Inactive; format: functional, organism-based; set-up: dose 20 mg/kg
[23] = Rattus norvegicus, po, read-out: ED50
[24] = Mus musculus, po, read-out: ED50

SMILES: CN1C(C(=O)Nc2ccccn2)=C(O)c2ccccc2S1(=O)=O [PIROXICAM]
- ED100 (Rattus norvegicus [1]): 20 mg/kg
- ED50 (Rattus norvegicus [2]; [23]): 0.8 mg/kg
- IC50 [3]: > 100000 nM
- ED40 (Rattus norvegicus [4]): 8 mg/kg
- ED50 (Mus musculus [5]; [24]): 3.3 mg/kg
- ED100 (Rattus norvegicus [6]): 9 mg/kg

SMILES: Cc1cc(NC(=O)c2cnc3c(C(F)(F)F)cccc3c2O)no1
- ED50 (Mus musculus [7]): inactive

SMILES: CCC(=O)OC(c1nc2c(C(F)(F)F)cccc2c(O)c1C(=O)Nc1ccccn1)C(C)C (stereo not given)
- ED50 (Rattus norvegicus [2]; [23]): 5 mg/kg
- ED50 (Mus musculus [8]): inactive

SMILES: O=C(Nc1nccs1)c1c(C(O)C2CCCCC2)nc2c(C(F)(F)F)cccc2c1O (stereo not given)
- ED40 (Rattus norvegicus [9]): > 100 mg/kg
- ED50 (Mus musculus [8]): inactive
- ED50 (Rattus norvegicus [10]): inactive

SMILES: CCCCCCCCCCCC(=O)OC(CC)c1nc2c(C(F)(F)F)cccc2c(O)c1C(=O)Nc1nccs1 (stereo not given)
- ED50 (Mus musculus [11]): inactive
- ED50 (Rattus norvegicus [2]; [23]): > 5 mg/kg

SMILES: CCCCC(O)c1nc2c(C(F)(F)F)cccc2c(O)c1C(=O)Nc1nccs1 (stereo not given)
- ED40 (Rattus norvegicus [9]): > 100 mg/kg
- ED50 (Rattus norvegicus [2]; [23]): > 20 mg/kg
- ED50 (Mus musculus [5]; [24]): ≥ 100 mg/kg

SMILES: C=Cc1nc2c(C(F)(F)F)cccc2c(O)c1C(=O)Nc1nccs1
- ED50 (Rattus norvegicus [12]): inactive
- ED50 (Mus musculus [13]): inactive

SMILES: O=C(Nc1nccs1)c1cnc2cc(Cl)ccc2c1O
- ED50 (Rattus norvegicus [14]): inactive
- ED50 (Mus musculus [5]; [24]): > 100 mg/kg

SMILES: COCc1nc2c(C(F)(F)F)cccc2c(O)c1C(=O)Nc1nccs1
- ED50 (Rattus norvegicus [15]): inactive
- ED50 (Mus musculus [5]; [24]): 25 mg/kg

SMILES: CCC(=O)OC(CC)c1nc2c(C(F)(F)F)cccc2c(O)c1C(=O)Nc1nccs1 (stereo in doubt; 102)
- ED100 (Rattus norvegicus [1]): >250 mg/kg
- ED50 (Rattus norvegicus [2]): 0.7 mg/kg
- ED50 (Mus musculus [16]): 4.6 mg/kg
- IC50 (Cyclooxygenase): 2100 nM
- IC50 [3]: 3000 nM
- ED50 (Rattus norvegicus [17]): 0.7 mg/kg
- ED40 (Rattus norvegicus [4]): 4 mg/kg
- ED50 (Mus musculus [5]): 50 mg/kg
- ED100 (Rattus norvegicus [6]): >300 mg/kg

SMILES: O=C(Nc1nccs1)c1c(CO)nc2c(C(F)(F)F)cccc2c1O
- ED50 (Mus musculus [18]): inactive
- ED50 (Rattus norvegicus [19]): inactive

SMILES: Cn1ccnc1NC(=O)c1c(C(F)(F)F)nc2c(C(F)(F)F)cccc2c1O
- ED50 (Mus musculus [20]): inactive
- ED50 (Rattus norvegicus [21]): inactive

SMILES: CCC(O)c1nc2c(C(F)(F)F)cccc2c(O)c1C(=O)Nc1nccs1 (stereo in doubt; 89)
- ED50 (Rattus norvegicus [2]): 1.6 mg/kg
- IC50 (Cyclooxygenase): 200 nM
- IC50 [3]: 1100 nM
- ED50 (Rattus norvegicus [17]): 2 mg/kg
- ED40 (Rattus norvegicus [4]): 5 mg/kg
- ED50 (Mus musculus [5]): 3 mg/kg
- ED100 (Rattus norvegicus [6]): 12 mg/kg

SMILES: O=C(Nc1nccs1)c1c(-c2ccccc2)nc2c(C(F)(F)F)cccc2c1O
- ED50 (Rattus norvegicus [22]): inactive
- ED50 (Mus musculus [5]; [24]): 50 mg/kg
